Results taken from ChEMBL document CHEMBL4431385, “Substituted tetracyclic indole core derivatives of HCV NS5A inhibitor MK-8742” (Bioorg Med Chem Lett, 2016).
Changes are numbered by the printed parent chain.

Tests used:
[1] = target: T1, Nonstructural protein 5A (Hepatitis C virus) (UniProt Q5L478); test: Inhibition of HCV GT1a NS5A assessed as suppression of replicon RNA level by real-time PCR analysis; conditions: Hepatitis C virus subtype 1a
T1 sequence (whole entry): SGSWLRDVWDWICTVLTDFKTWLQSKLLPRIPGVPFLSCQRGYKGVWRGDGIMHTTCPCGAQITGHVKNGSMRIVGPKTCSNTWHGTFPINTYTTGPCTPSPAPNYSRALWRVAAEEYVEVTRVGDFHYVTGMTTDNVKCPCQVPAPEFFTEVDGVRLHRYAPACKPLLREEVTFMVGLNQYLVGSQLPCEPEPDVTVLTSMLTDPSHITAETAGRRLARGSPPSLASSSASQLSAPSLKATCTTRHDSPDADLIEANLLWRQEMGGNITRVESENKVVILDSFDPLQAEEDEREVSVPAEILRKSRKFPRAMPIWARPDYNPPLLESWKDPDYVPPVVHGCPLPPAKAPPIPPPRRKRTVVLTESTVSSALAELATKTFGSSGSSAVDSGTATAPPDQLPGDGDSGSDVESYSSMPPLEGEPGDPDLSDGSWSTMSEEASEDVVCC

[2] = target: T1, Nonstructural protein 5A (Hepatitis C virus); test: Inhibition of HCV GT2b NS5A assessed as suppression of replicon RNA level by real-time PCR analysis; conditions: Hepatitis C virus subtype 2b
In short: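 GT2b replicon, which carries the naturally occurring NS5A 31M resistance-associated variant; potency given as EC90 in nM.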

[3] = target: T1, Nonstructural protein 5A (Hepatitis C virus); test: Inhibition of HCV GT3a NS5A assessed as suppression of replicon RNA level by real-time PCR analysis; conditions: Hepatitis C virus subtype 3a
[4] = system: T2, Nonstructural protein 5A (Hepatitis C virus), Q5L478 [Y93H]; test: Inhibition of HCV GT1a NS5A Y93H mutant assessed as suppression of replicon RNA level by real-time PCR analysis; conditions: Hepatitis C virus subtype 1a
T2 sequence (whole entry): T1 sequence (whole entry) with Y93H

[5] = system: Nonstructural protein 5A (Hepatitis C virus), Q5L478 [UNDEFINED MUTATION]; test: Inhibition of HCV GT1a NS5A L31V mutant assessed as suppression of replicon RNA level by real-time PCR analysis; conditions: Hepatitis C virus subtype 1a
[6] = AUC in Sprague-Dawley rat at 10 mg/kg, po; type: ADME, organism-based; conditions: in vivo
In short: (§1)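 Male Sprague–Dawley rats got an IV dose of 2 mg/kg in 60% PEG200 and a PO dose of 10 mpk in 10% TWEEN. Reported values are PO AUC (µM h), PO Cmax (µM), T1/2 (h), clearance (ml/min/kg) and oral bioavailability F (%).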

[7] = Cmax in Sprague-Dawley rat at 10 mg/kg, po; type: ADME, organism-based; set-up: dose 10 mg/kg, route oral; conditions: in vivo; in short: as §1
[8] = Half life in Sprague-Dawley rat at 10 mg/kg, po or 2 mg/kg, iv; type: ADME, organism-based; conditions: in vivo; in short: as §1
[9] = Clearance in Sprague-Dawley rat at 10 mg/kg, po or 2 mg/kg, iv; type: ADME, organism-based; conditions: in vivo; in short: as §1
[10] = Oral bioavailability in Sprague-Dawley rat at 10 mg/kg; type: ADME, organism-based; conditions: in vivo; in short: as §1
[11] = system: Hepatitis C virus subtype 1a; test: Selectivity ratio of EC90 for HCV GT1a NS5A Y93H mutant to EC90 for HCV GT1a NS5A
[12] = Selectivity ratio of EC90 for HCV GT2b NS5A to EC90 for HCV GT1a NS5A
[13] = system: Hepatitis C virus subtype 1a; test: Selectivity ratio of EC90 for HCV GT1a NS5A L31V mutant to EC90 for HCV GT1a NS5A
[14] = target: T1, Nonstructural protein 5A (Hepatitis C virus); test: Inhibition of HCV GT1b NS5A assessed as suppression of replicon RNA level by real-time PCR analysis; conditions: Hepatitis C virus subtype 1b
[15] = target: T1, Nonstructural protein 5A (Hepatitis C virus); test: Inhibition of HCV GT2a NS5A assessed as suppression of replicon RNA level by real-time PCR analysis; conditions: Hepatitis C virus subtype 2a
[16] = target: T1, Nonstructural protein 5A (Hepatitis C virus); test: Inhibition of HCV GT4a NS5A assessed as suppression of replicon RNA level by real-time PCR analysis; conditions: Hepatitis C virus subtype 4a
[17] = AUC in Sprague-Dawley rat at 5 mg/kg, po; type: ADME, organism-based; conditions: in vivo
In short: (§2)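 Male Sprague–Dawley rats got IV dosing at 2 mg/kg in 60% PEG200 and PO dosing at 5 mpk in either 0.5% MC or 10% TWEEN, depending on compound. The readouts are PO AUC (µM h), PO Cmax (µM), T1/2 (h), Cl (ml/min/kg) and F (%).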

[18] = Cmax in Sprague-Dawley rat at 5 mg/kg, po; type: ADME, organism-based; set-up: dose 5 mg/kg, route oral; conditions: in vivo; in short: as §2
[19] = Half life in Sprague-Dawley rat at 5 mg/kg, po or 2 mg/kg, iv; type: ADME, organism-based; conditions: in vivo; in short: as §2
[20] = Clearance in Sprague-Dawley rat at 5 mg/kg, po or 2 mg/kg, iv; type: ADME, organism-based; conditions: in vivo; in short: as §2
[21] = Oral bioavailability in Sprague-Dawley rat at 5 mg/kg; type: ADME, organism-based; conditions: in vivo; in short: as §2

SMILES | EC90 [1] | EC90 [2] | EC90 [3] | EC90 [4] | EC90 [5] | EC90 [14] | EC90 [15] | EC90 [16] | further results
COC(=O)N[C@H](C(=O)N1CCC[C@H]1c1ncc(-c2cc(F)c3c(c2)OC(c2cc(Cl)cc(OC)c2)n2c-3cc3cc(-c4cnc([C@@H]5CCCN5C(=O)[C@@H](NC(=O)OC)C(C)C)[nH]4)ccc32)[nH]1)C(C)C (stereo partly specified) | 0.01 nM | 0.7 nM | 0.1 nM | 3 nM | 0.1 nM | – | – | – | AUC [6]: 0.75 µM·h; Cmax [7]: 100 nM; half-life [8]: 5.2 h; clearance [9]: 8 mL/min/kg; bioavailability [10]: 3%; Selectivity ratio [11]: 300; Selectivity ratio [12]: 70; Selectivity ratio [13]: 10
COC(=O)N[C@H](C(=O)N1C[C@H](F)C[C@H]1c1ncc(-c2cc(F)c3c(c2)OC(c2ccccc2)n2c-3cc3cc(-c4cnc([C@@H]5C[C@@H](F)CN5C(=O)[C@@H](NC(=O)OC)C(C)C)[nH]4)ccc32)[nH]1)C(C)C (mixture of isomers) | 0.005 nM | 72 nM | 0.8 nM | 0.08 nM | 9 nM | 0.003 nM | 0.2 nM | 0.1 nM | Selectivity ratio [11]: 16
COC(=O)N[C@H](C(=O)N1CCC[C@H]1c1ncc(-c2cc(F)c3c(c2)O[C@@H](c2ccccc2)n2c-3cc3cc(-c4cnc([C@@H]5CCCN5C(=O)[C@@H](NC(=O)OC)C(C)C)[nH]4)ccc32)[nH]1)C(C)C | 0.005 nM | 18 nM | 0.4 nM | 34 nM | 0.4 nM | 0.003 nM | 0.15 nM | 0.04 nM | AUC ([17]; Sprague-Dawley, read-out: AUC): 2.8 µM·h; Cmax [18]: 330 nM; half-life [19]: 3.6 h; clearance [20]: 11 mL/min/kg; bioavailability [21]: 33%
COC(=O)N[C@H](C(=O)N1CCC[C@H]1c1ncc(-c2cc(F)c3c(c2)OC(c2cccc(OC)c2)n2c-3cc3cc(-c4cnc([C@@H]5CCCN5C(=O)[C@@H](NC(=O)OC)C(C)C)[nH]4)ccc32)[nH]1)C(C)C (stereo partly specified) | 0.01 nM | 6 nM | 0.07 nM | 6 nM | 0.2 nM | – | – | – | AUC [6]: 2.1 µM·h; Cmax [7]: 240 nM; half-life [8]: 5.9 h; clearance [9]: 10 mL/min/kg; bioavailability [10]: 12%
COC(=O)N[C@H](C(=O)N1CCC[C@H]1c1ncc(-c2ccc3c(c2)c(F)c2n3C(c3ccccc3)Oc3cc(-c4cnc([C@@H]5C[C@@H](F)CN5C(=O)[C@@H](NC(=O)OC)C(C)C)[nH]4)ccc3-2)[nH]1)C(C)C (stereo partly specified) | 0.002 nM | 33 nM | 0.2 nM | 2 nM | 1 nM | 0.001 nM | 0.003 nM | 0.04 nM | –
COC(=O)N[C@H](C(=O)N1C[C@H](F)C[C@H]1c1ncc(-c2ccc3c(c2)OC(c2ccccc2)n2c-3cc3cc(-c4cnc([C@@H]5C[C@@H](F)CN5C(=O)[C@@H](NC(=O)OC)C(C)C)[nH]4)ccc32)[nH]1)C(C)C (mixture of isomers) | 0.01 nM | 63 nM | 2 nM | 2 nM | 10 nM | 0.004 nM | 0.7 nM | 0.2 nM | –
COC(=O)N[C@H](C(=O)N1CCC[C@H]1c1ncc(-c2ccc3c(c2)OCn2c-3c(C3CC3)c3cc(-c4cnc([C@@H]5CCCN5C(=O)[C@@H](NC(=O)OC)C(C)C)[nH]4)ccc32)[nH]1)C(C)C | 0.03 nM | 122 nM | 10 nM | 100 nM | 8 nM | 0.004 nM | 0.005 nM | 0.3 nM | –
COC(=O)N[C@H](C(=O)N1CCC[C@H]1c1ncc(-c2ccc3c(c2)OCn2c-3cc3cc(-c4cnc([C@@H]5CCCN5C(=O)[C@@H](NC(=O)OC)C(C)C)[nH]4)cc(F)c32)[nH]1)C(C)C | 0.1 nM | > 100 nM | > 10 nM | 139 nM | 3 nM | 0.01 nM | 0.1 nM | 0.2 nM | –
COC(=O)N[C@H](C(=O)N1CCC[C@H]1c1ncc(-c2ccc3c(c2)cc2n3[C@H](c3ccccc3)Oc3cc(-c4cnc([C@@H]5CCCN5C(=O)[C@@H](NC(=O)OC)C(C)C)[nH]4)c(F)cc3-2)[nH]1)C(C)C | 0.003 nM | > 100 nM | 1 nM | 62 nM | 1 nM | 0.003 nM | 0.003 nM | 0.02 nM | –
COC(=O)N[C@H](C(=O)N1CCC[C@H]1c1ncc(-c2ccc3c(c2)cc2n3[C@H](c3ccccc3)Oc3c-2ccc(-c2cnc([C@@H]4CCCN4C(=O)[C@@H](NC(=O)OC)C(C)C)[nH]2)c3F)[nH]1)C(C)C | 0.04 nM | > 100 nM | > 10 nM | > 100 nM | 36 nM | 0.003 nM | 0.4 nM | 1 nM | –
COC(=O)N[C@H](C(=O)N1CCC[C@H]1c1ncc(-c2ccc3c(c2)OC(c2cccc(OC)c2)n2c-3cc3cc(-c4cnc([C@@H]5CCCN5C(=O)[C@@H](NC(=O)OC)C(C)C)[nH]4)ccc32)[nH]1)C(C)C (stereo partly specified) | 0.005 nM | 2 nM | 0.1 nM | 8 nM | 0.2 nM | – | – | – | AUC [17]: 0.51 µM·h; Cmax [18]: 100 nM; half-life [19]: 4.3 h
